These results are taken from ChEMBL document CHEMBL4842315, “Discovery and mechanism of action studies of 4,6-diphenylpyrimidine-2-carbohydrazides as utrophin modulators for the treatment of Duchenne muscular dystrophy” (Eur J Med Chem, 2021).

SMILES strings stand for the structures. The source made the active and inactive calls. No cut-off for these calls is given here. Where only a bound is given, the exact number is not on record here.

System in one data set: not listed separately
In words: Apparent permeability of the compound across apical to basolateral side in human Caco-2 cells. In kind it is ADME, cell-based. The conditions noted are these: read-out: permeability.
Regarding `NNC(=O)c1nc(-c2ccccc2)cc(-c2ccccc2)n1`, the Papp A→B was found to be 30.7 ×10⁻⁶ cm/s.

System in the next data set: not listed separately
In words: Upregulation of utrophin gene expression in DMD disease mouse model myoblasts expressing H2K-mdx utrnA-firefly luciferase assessed as fold increase in utrophin mRNA at 30 uM by qRT-PCR analysis relative to control. The format is functional, Myoblast.
Settings: not given
(In general: Real-time PCR tracks product formation cycle by cycle.)
Regarding `NNC(=O)c1nc(-c2ccccc2)cc(-c2ccccc2)n1`, the “fold change (FC)” value is given as 1.6.

System in the next data set: not listed separately
The data set can be described thus: Upregulation of utrophin gene expression in mouse myoblasts expressing LUmdx and firefly luciferase assessed as activation of utrophin promoter at 0.1 to 50 uM by cell-based reporter assay relative to control. The format is functional, Myoblast. Particulars: dose 0.1-50 µM. In short, it runs like this:
(§1)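 Immortalised myoblasts derived from the LUmdx mouse carry a utrophin promoter–firefly luciferase reporter, and promoter activation is read as luciferase signal. During screening, hits were counterscreened for firefly luciferase assay interference.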
Background: In a reporter assay the amount or activity of a reporter protein is the signal.
Consider `NNC(=O)c1nc(-c2ccccc2)cc(-c2ccccc2)n1`, for which the “fold change (FC)” value was 2.

System in a further data set: not listed separately
In words: Upregulation of utrophin gene expression in mouse myoblasts expressing LUmdx and firefly luciferase assessed as activation of utrophin promoter by cell-based reporter assay. In kind it is functional, tissue-based, Myoblast. The conditions noted are these: Mus musculus, Myoblast; read-out: EC50. In short, it runs like this: as §1
In general, EC50 refers to the concentration at which the effect is half-maximal. For the compound `NNC(=O)c1nc(-c2ccccc2)cc(-c2ccccc2)n1`, the EC50 is 20.5 µM.

Consider `NNC(=O)c1nc(-c2ccccc2)cc(-c2ccc(CO)cc2)n1`, for which the EC50 came to 1.9 µM.

On to `C#CCOCCOc1ccc(-c2cc(-c3ccccc3)nc(C(=O)NN)n2)cc1`, for which the EC50 was 14.9 µM.

For the compound `COc1cccc(-c2cc(-c3cccc(OC)c3)nc(C(=O)NN)n2)c1`, the EC50 came to 9.22 µM.

As for `COCc1ccc(-c2cc(-c3ccccc3)nc(C(=O)NN)n2)cc1`, the EC50 amounted to 4.65 µM.

As for `NNC(=O)c1nc(-c2ccccc2)cc(-c2ccc(C3(C(F)(F)F)N=N3)cc2)n1`, the concentration for a half-maximal effect (EC50) was found to be 7.22 µM.

Consider `NNC(=O)c1nc(-c2ccc(C(F)(F)F)cc2)cc(-c2ccc(C(F)(F)F)cc2)n1`, for which the EC50 is over 10 µM.

With `NNC(=O)c1nc(-c2ccccc2)nc(-c2ccccc2)n1`, the EC50 was found to be 8.98 µM.

`COc1ccc(-c2cc(-c3ccc(OC)cc3)nc(C(=O)NN)n2)cc1`: the EC50 stood at 7.14 µM.

Regarding `CCOc1ccc(-c2cc(-c3ccccc3)nc(C(=O)NN)n2)cc1`, the EC50 stood at 2.71 µM.

As to `CC(=O)NCCOCCOc1ccc(-c2cc(-c3ccccc3)nc(C(=O)NN)n2)cc1`, the 50% effective concentration (EC50) turned out to be 12.7 µM.

For `NNC(=O)c1nc(-c2cccc(F)c2)cc(-c2cccc(F)c2)n1`, the EC50 is over 10 µM.

For `NNC(=O)c1nc(-c2ccccc2F)cc(-c2ccccc2F)n1`, the EC50 is 11 µM.

Turning to `CCCc1ccc(-c2cc(-c3ccccc3)nc(C(=O)NN)n2)cc1`, the EC50 turned out to be 4.54 µM.

For `CCCOc1ccc(-c2cc(-c3ccccc3)nc(C(=O)NN)n2)cc1`, the EC50 is 5.62 µM.

Turning to `NNC(=O)c1nc(-c2ccccc2)cc(-c2ccc(O)cc2)n1`, the EC50 is 1.57 µM.

As to `COCCOc1ccc(-c2cc(-c3ccccc3)nc(C(=O)NN)n2)cc1`, the EC50 came out at 8.95 µM.

For `C#CCOCCOc1ccc(-c2cc(-c3ccc(C4(C(F)(F)F)N=N4)cc3)nc(C(=O)NN)n2)cc1`, the EC50 was found to be 20 µM.

With `NNC(=O)c1nc(-c2ccc(F)cc2)cc(-c2ccc(F)cc2)n1`, the EC50 is 12.8 µM.

On to `COc1ccc(-c2cc(-c3ccccc3)nc(C(=O)NN)n2)cc1`, for which the EC50 stood at 2.28 µM.

The data set is the same for the next values; noted with them: myoblast.
For `NNC(=O)Cc1nc(-c2ccccc2)cc(-c2ccccc2)n1`, the half-maximal effective concentration (EC50) entry is recorded as “Not Active”.

Take `CCCCOc1ccc(-c2cc(-c3ccccc3)nc(C(=O)NN)n2)cc1`: the concentration giving a half-maximal response (EC50) entry is on record as “Not Active”.

As to `O=C(O)c1nc(-c2ccccc2)cc(-c2ccccc2)n1`, the EC50 entry was “Not Active”.

For the compound `NNC(=O)c1cc(-c2ccccc2)nc(-c2ccccc2)n1`, the EC50 result is listed as “Not Active”.

With `NNC(=O)c1cc(-c2ccccc2)cc(-c2ccccc2)n1`, the EC50 entry is reported as “Not Active”.

As to `NNC(=O)c1nc(-c2cccc(C(F)(F)F)c2)cc(-c2cccc(C(F)(F)F)c2)n1`, the EC50 result was “Not Active”.

Take `O=C(NO)c1nc(-c2ccccc2)cc(-c2ccccc2)n1`: the EC50 result is “Not Active”.

On to `NNc1nc(-c2ccccc2)cc(-c2ccccc2)n1`, for which the EC50 result is “Not Active”.

Consider `NC(=O)c1nc(-c2ccccc2)cc(-c2ccccc2)n1`, for which the EC50 entry is given as “Not Active”.

In the case of `NNC(=O)c1ncccn1`, the concentration for a half-maximal effect (EC50) result is reported as “Not Active”.

As for `NNC(=O)c1nc(-c2ccccc2)cc(-c2ccc(OCCOCc3ccccc3)cc2)n1`, the EC50 entry is “Not Active”.

Take `N/N=C/c1nc(-c2ccccc2)cc(-c2ccccc2)n1`: the EC50 result is “Not Active”.

With `NNC(=O)c1nc(-c2ccccc2)cc(-c2ccc(Oc3ccccc3)cc2)n1`, the EC50 result is on record as “Not Active”.

For `COc1cc(-c2ccccc2)nc(C(=O)NN)n1`, the EC50 result is “Not Active”.

On to `COC(=O)c1nc(-c2ccccc2)cc(-c2ccccc2)n1`, for which the 50% effective concentration (EC50) entry is “Not Active”.

With `NNC(=O)c1nc(Oc2ccccc2)cc(-c2ccccc2)n1`, the concentration giving a half-maximal response (EC50) result is given as “Not Active”.

Consider `COc1ccccc1-c1cc(-c2ccccc2OC)nc(C(=O)NN)n1`, for which the EC50 entry was “Not Active”.

`Cc1c(-c2ccccc2)nc(C(=O)NN)nc1-c1ccccc1`: the EC50 entry is given as “Not Active”.

`NNC(=O)c1cnc(-c2ccccc2)cc1-c1ccccc1`: the EC50 entry is “Not Active”.

With `Cc1cc(C)nc(C(=O)NN)n1`, the EC50 entry is given as “Not Active”.

Turning to `NNC(=O)c1nc(-c2ccccc2C(F)(F)F)cc(-c2ccccc2C(F)(F)F)n1`, the EC50 result is on record as “Not Active”.

Take `NNC(=O)c1nc(-c2ccccc2)cc(C2CCCCC2)n1`: the EC50 result is “Not Active”.

In the case of `C#CCOCCOc1ccc(-c2nc(C(=O)NN)nc(-c3ccc(C4(C(F)(F)F)N=N4)cc3)c2C)cc1`, the concentration giving a half-maximal response (EC50) entry was “Not Active”.

System in another data set: not listed separately
In words: Upregulation of utrophin gene expression in DMD disease mouse model myoblasts expressing H2K-mdx utrnA-firefly luciferase assessed as fold increase in utrophin mRNA at 3 uM by qRT-PCR analysis relative to control. In kind it is functional, Myoblast.
Settings: not given
Turning to `CCS(=O)(=O)c1ccc2oc(-c3ccc4ccccc4c3)nc2c1` [EZUTROMID], the “fold change (FC)” value was found to be 1.7.

The subject of a further data set is Myoblast. In words: Upregulation of AhR gene expression in DMD disease mouse model myoblasts expressing H2K-mdx utrnA-firefly luciferase assessed as fold increase in AhR mRNA at 30 uM by qRT-PCR analysis relative to control.
Settings: not given
As for `CCS(=O)(=O)c1ccc2oc(-c3ccc4ccccc4c3)nc2c1` [EZUTROMID], the “fold change (FC)” value is “inactive”.

A further data set concerns Myoblast. In words: Upregulation of utrophin gene expression in DMD disease mouse model myoblasts expressing H2K-mdx utrnA-firefly luciferase assessed as activation of utrophin promoter by cell-based reporter assay. The format is functional, tissue-based.
Settings: not given
For `NNC(=O)c1nc(-c2ccccc2)cc(-c2ccccc2)n1`, the result was inactive.
